Published values pooled from the literature.
Compare with care: the assays were run in different laboratories.
Read-out: enzyme activity
Action: inhibitor
PIK3CA: Phosphatidylinositol 4,5-bisphosphate 3-kinase catalytic subunit alpha isoform (PIK3CA, Homo sapiens, UniProt P42336)
KDR: Vascular endothelial growth factor receptor 2 (KDR, Homo sapiens, UniProt P35968)
PIK3CB: Phosphatidylinositol 4,5-bisphosphate 3-kinase catalytic subunit beta isoform (PIK3CB, Homo sapiens, UniProt P42338)

SMILES	target	technique	IC50 [nM]
Cc1cccc(N=C2C(=O)N(Cc3ccccc3)c3ccccc32)c1	PIK3CA	ADP detection	8.64
O=[N+]([O-])c1cc(Br)c(O)c(C=NNc2ccc(Br)cc2)c1	KDR	ATP luminescence	7070
O=C1/C(=C/c2ccc3ccccc3c2O)NC(=S)N1c1ccccc1	KDR	ELISA	235
CNC(=O)[C@H](Cc1c[nH]c2ccccc12)NC(=O)[C@@H](CC(=O)NO)CC(C)C	Macrophage metalloelastase (MMP12, Homo sapiens, UniProt P39900)		0.328
Cc1ccc(CN2C(=O)C(=Nc3c(C(C)C)cccc3C(C)C)c3ccccc32)cc1	PIK3CA	ADP detection	319
O=[N+]([O-])c1cc(Br)c(O)c(C=NNc2ccccc2)c1	KDR	ATP luminescence	5400
O=C1C(=Nc2ccccc2I)c2ccccc2N1Cc1ccc(Br)cc1	PIK3CA	ADP detection	298
CN(C)C(=O)c1cc2cnc(Nc3cncc(-c4ccc5c(=O)cc(N6CCOCC6)oc5c4)c3)nc2n1C1CCCC1	PIK3CA	radiometric	260
O=C(O)[C@H]1O[C@@H](Oc2cc3oc(-c4ccc(O)cc4)cc(=O)c3c(O)c2O)[C@H](O)[C@@H](O)[C@@H]1O	KDR	TR-FRET	8350
O=C1C(=Nc2ccc(Cl)cc2)c2ccccc2N1Cc1ccc([N+](=O)[O-])cc1	PIK3CB	ADP detection	7.73
O=[N+]([O-])c1ccc(O)c(C=NNc2ccc(Cl)cc2)c1	KDR	ATP luminescence	21200
O=C(Nc1nnc(-c2ccc3c(c2)OCCO3)o1)c1ccc(C(=O)c2ccccc2)cc1	PIK3CA	ADP detection	470
CN(C)C(=O)c1cc2cnc(Nc3ccc(-c4ccc5c(=O)cc(N6CCNCC6)oc5c4)cc3)nc2n1C1CCCC1	PIK3CA	radiometric	> 10000
O=[N+]([O-])c1ccc(O)c(C=NNc2ccc(Br)cc2)c1	KDR	ATP luminescence	12600
Cc1nc2c(F)cc(-c3ccnc(Nc4ccc5c(=O)cc(N6CCOCC6)oc5c4)n3)cc2n1C(C)C	PIK3CA	radiometric	2130
COc1ccc(-c2cc(=O)c3c(O)cc(O[C@@H]4O[C@H](CO[C@@H]5O[C@@H](C)[C@H](O)[C@@H](O)[C@H]5O)[C@@H](O)[C@H](O)[C@H]4O)cc3o2)cc1O	KDR	TR-FRET	32700
CN(C)C(=O)c1cc2cnc(Nc3cc(C(=O)O)cc(-c4cccc5c(=O)cc(N6CCOCC6)oc45)c3)nc2n1C1CCCC1	PIK3CA	radiometric	1590
O=[N+]([O-])c1cc(Br)c(O)c(C=NNc2ccc(Cl)cc2)c1	KDR	ATP luminescence	7700
CN(C)C(=O)c1cc2cnc(Nc3ccc(-c4cccc5c(=O)cc(N6CCOCC6)oc45)c(F)c3)nc2n1C1CCCC1	PIK3CA	radiometric	182
O=C1C(=Nc2ccc(Cl)cc2)c2ccccc2N1Cc1cccc(Cl)c1	PIK3CA	ADP detection	322
CN(C)C(=O)c1cc2cnc(Nc3ccc4c(=O)cc(N5CCNCC5)oc4c3)nc2n1C1CCCC1	PIK3CA	radiometric	> 10000
COc1cc(N=C2C(=O)N(Cc3ccccc3)c3ccccc32)cc(OC)c1	PIK3CA	ADP detection	7.31
O=[N+]([O-])c1cc(I)c(O)c(C=NNc2ccccc2)c1	KDR	ATP luminescence	4970
COc1ccc(-c2oc3cc(Nc4ncc5cc(C(=O)N(C)C)n(C6CCCC6)c5n4)ccc3c(=O)c2F)cc1	PIK3CA	radiometric	> 10000
CCc1ccc(N=C2C(=O)N(Cc3ccccc3)c3ccccc32)cc1	PIK3CB	ADP detection	22.1
COc1ccc(-c2cc(=O)c3ccc(Nc4ncc5cc(C(=O)N(C)C)n(C6CCCC6)c5n4)cc3o2)cc1	PIK3CA	radiometric	> 10000
CCc1ccc(N=C2C(=O)Nc3ccccc32)cc1	PIK3CB	ADP detection	270
